Measured values taken from ChEMBL document CHEMBL1141712, “Kinase array design, back to front: biaryl amides” (Bioorg Med Chem Lett, 2008).
pIC50, pKi: −log10 of the molar value. Values belong to the compound of their own block, whether it stands above or below them.

Assays:
[1] = target: T1, Mitogen-activated protein kinase 14 (Homo sapiens, UniProt Q16539); test: Displacement of fluorescent ATP competitive ligand from p38alpha
[2] = test system: PBMC; test: Inhibition of LPS-stimulated TNFalpha release in human PBMCs; format: functional, cell-based
[3] = target: Receptor tyrosine-protein kinase erbB-4 (Homo sapiens, UniProt Q15303); test: Inhibition of ErbB4
[4] = target: Tyrosine-protein kinase Lck (Homo sapiens, UniProt P06239)
[5] = target: Epidermal growth factor receptor (Homo sapiens, UniProt P00533)
[6] = target: Serine/threonine-protein kinase PLK1 (Homo sapiens, UniProt P53350); test: Inhibition of PLK1
[7] = target: Macrophage colony-stimulating factor 1 receptor (Homo sapiens, UniProt P07333); test: Inhibition of cFMS
[8] = target: Vascular endothelial growth factor receptor 2 (Homo sapiens, UniProt P35968); test: Inhibition of VEGFR2
[9] = target: Cyclin-dependent kinase 2 (Homo sapiens, UniProt P24941); test: Inhibition of CDK2
[10] = test system: Blood; test: Inhibition of LPS-stimulated TNFalpha release in human whole blood; format: functional, tissue-based
[11] = target: Mitogen-activated protein kinase 10 (Homo sapiens, UniProt P53779); test: Inhibition of JNK3
[12] = target: T2, Serine/threonine-protein kinase Sgk1 (Homo sapiens, UniProt O00141); test: Inhibition of SGK1
T2 sequence (O00141 whole entry): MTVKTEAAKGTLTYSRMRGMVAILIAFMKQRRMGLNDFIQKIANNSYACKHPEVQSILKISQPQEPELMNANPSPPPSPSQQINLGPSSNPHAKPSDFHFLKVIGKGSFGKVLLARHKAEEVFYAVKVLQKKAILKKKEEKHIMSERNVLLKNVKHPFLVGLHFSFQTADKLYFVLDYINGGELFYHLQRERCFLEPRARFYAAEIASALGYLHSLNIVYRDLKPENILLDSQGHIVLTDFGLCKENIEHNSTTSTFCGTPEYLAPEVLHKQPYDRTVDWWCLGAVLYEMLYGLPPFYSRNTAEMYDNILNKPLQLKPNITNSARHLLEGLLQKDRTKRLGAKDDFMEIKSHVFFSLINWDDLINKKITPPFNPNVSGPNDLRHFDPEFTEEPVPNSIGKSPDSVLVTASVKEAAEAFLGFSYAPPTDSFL

[13] = target: Dual specificity mitogen-activated protein kinase kinase 1 (Homo sapiens, UniProt Q02750); test: Inhibition of MEK1 by cRaf/mek/Erk cascade assay
[14] = AUC ( 0 to 12 hrs) in Lewis rat at 1 mg/kg, po; format: ADME, organism-based; parameters: time < 12 hr, dose 1 mg/kg, route oral; details: plasma
[15] = Oral bioavailability in Lewis rat at 1 mg/kg; format: ADME, organism-based; details: in vivo
Method in brief: (§1)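 Male Lewis rats were dosed at 1 mg/kg intravenously and orally, with compound given as a solution in 10% DMSO/70% PEG200/20% water. Blood was collected over 12 h, and parameters were derived from a composite blood sampling profile.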

[16] = Plasma clearance in Lewis rat at 1 mg/kg, iv; format: ADME, organism-based; parameters: dose 1 mg/kg, route intravenous; method in brief: as §1
[17] = Terminal half life in Lewis rat at 1 mg/kg, iv; format: ADME, organism-based; parameters: dose 1 mg/kg, route intravenous; details: in vivo, read-out: beta t1/2 (converted); method in brief: as §1
[18] = Volume of distribution at steady state in Lewis rat at 1 mg/kg, iv; format: ADME, organism-based; parameters: dose 1 mg/kg, route intravenous; details: in vivo, read-out: Vdss; method in brief: as §1
[19] = target: T1, Mitogen-activated protein kinase 14; test: Inhibition of p38alpha
Method in brief: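 p38α Ki determined by measuring displacement of a fluorescent ATP-competitive inhibitor from the enzyme. Impure products and those giving inconsistent assay results were excluded.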

Chain of Epidermal growth factor receptor (P00533 whole entry): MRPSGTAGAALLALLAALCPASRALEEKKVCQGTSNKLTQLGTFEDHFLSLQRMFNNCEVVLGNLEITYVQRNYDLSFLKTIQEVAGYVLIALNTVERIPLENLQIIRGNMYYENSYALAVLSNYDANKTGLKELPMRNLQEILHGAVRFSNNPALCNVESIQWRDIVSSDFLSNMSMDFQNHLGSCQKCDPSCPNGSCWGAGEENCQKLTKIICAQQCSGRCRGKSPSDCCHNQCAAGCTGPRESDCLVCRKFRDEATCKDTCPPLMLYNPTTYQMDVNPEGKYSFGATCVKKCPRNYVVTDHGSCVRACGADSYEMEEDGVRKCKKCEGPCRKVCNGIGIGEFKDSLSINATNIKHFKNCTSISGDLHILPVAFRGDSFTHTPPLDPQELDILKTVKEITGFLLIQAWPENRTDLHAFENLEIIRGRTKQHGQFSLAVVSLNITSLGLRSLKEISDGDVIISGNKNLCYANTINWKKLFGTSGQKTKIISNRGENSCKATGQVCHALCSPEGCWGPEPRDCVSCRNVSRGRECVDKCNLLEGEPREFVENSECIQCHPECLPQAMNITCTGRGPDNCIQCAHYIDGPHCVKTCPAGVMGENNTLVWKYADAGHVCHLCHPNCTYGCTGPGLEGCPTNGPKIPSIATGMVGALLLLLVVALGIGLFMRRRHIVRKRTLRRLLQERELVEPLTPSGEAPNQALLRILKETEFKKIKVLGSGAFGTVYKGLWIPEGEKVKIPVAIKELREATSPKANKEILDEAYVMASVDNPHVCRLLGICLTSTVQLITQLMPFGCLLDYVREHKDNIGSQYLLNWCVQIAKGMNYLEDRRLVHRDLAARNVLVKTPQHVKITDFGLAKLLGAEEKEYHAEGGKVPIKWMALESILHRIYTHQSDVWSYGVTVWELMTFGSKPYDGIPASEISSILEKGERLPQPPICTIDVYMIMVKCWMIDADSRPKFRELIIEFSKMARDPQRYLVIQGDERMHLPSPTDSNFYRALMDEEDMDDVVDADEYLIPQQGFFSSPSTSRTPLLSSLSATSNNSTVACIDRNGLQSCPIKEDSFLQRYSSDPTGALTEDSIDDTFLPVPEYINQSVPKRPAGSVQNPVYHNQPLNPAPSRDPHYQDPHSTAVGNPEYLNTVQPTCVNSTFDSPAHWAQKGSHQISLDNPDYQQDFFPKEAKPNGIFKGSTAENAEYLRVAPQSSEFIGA
Chain of Serine/threonine-protein kinase PLK1 (P53350 whole entry): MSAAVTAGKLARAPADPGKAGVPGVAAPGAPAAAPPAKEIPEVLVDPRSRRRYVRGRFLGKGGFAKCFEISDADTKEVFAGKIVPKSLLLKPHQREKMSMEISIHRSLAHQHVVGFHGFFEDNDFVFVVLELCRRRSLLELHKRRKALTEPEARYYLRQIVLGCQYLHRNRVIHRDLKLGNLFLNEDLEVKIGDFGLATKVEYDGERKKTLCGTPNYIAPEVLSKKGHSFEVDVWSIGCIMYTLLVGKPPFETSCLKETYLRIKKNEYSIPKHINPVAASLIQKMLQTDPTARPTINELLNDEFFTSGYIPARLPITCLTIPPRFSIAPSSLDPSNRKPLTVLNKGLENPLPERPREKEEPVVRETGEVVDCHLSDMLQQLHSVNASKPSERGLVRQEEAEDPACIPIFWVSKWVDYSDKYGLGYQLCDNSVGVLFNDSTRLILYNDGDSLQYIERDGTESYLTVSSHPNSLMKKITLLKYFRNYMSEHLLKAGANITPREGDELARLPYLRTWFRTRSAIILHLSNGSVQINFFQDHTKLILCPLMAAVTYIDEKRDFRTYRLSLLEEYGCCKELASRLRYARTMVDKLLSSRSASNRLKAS
T1 sequence (Q16539 whole entry): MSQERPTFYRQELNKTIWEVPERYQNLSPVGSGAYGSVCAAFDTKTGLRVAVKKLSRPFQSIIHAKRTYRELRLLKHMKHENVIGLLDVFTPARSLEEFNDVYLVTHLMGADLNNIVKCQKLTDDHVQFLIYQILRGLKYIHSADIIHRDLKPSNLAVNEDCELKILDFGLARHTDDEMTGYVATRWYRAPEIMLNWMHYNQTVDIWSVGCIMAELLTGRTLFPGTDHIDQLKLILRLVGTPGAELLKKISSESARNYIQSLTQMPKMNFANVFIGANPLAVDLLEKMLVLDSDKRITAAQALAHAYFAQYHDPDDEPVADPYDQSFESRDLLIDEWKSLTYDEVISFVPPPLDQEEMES
Chain of Receptor tyrosine-protein kinase erbB-4 (Q15303 whole entry): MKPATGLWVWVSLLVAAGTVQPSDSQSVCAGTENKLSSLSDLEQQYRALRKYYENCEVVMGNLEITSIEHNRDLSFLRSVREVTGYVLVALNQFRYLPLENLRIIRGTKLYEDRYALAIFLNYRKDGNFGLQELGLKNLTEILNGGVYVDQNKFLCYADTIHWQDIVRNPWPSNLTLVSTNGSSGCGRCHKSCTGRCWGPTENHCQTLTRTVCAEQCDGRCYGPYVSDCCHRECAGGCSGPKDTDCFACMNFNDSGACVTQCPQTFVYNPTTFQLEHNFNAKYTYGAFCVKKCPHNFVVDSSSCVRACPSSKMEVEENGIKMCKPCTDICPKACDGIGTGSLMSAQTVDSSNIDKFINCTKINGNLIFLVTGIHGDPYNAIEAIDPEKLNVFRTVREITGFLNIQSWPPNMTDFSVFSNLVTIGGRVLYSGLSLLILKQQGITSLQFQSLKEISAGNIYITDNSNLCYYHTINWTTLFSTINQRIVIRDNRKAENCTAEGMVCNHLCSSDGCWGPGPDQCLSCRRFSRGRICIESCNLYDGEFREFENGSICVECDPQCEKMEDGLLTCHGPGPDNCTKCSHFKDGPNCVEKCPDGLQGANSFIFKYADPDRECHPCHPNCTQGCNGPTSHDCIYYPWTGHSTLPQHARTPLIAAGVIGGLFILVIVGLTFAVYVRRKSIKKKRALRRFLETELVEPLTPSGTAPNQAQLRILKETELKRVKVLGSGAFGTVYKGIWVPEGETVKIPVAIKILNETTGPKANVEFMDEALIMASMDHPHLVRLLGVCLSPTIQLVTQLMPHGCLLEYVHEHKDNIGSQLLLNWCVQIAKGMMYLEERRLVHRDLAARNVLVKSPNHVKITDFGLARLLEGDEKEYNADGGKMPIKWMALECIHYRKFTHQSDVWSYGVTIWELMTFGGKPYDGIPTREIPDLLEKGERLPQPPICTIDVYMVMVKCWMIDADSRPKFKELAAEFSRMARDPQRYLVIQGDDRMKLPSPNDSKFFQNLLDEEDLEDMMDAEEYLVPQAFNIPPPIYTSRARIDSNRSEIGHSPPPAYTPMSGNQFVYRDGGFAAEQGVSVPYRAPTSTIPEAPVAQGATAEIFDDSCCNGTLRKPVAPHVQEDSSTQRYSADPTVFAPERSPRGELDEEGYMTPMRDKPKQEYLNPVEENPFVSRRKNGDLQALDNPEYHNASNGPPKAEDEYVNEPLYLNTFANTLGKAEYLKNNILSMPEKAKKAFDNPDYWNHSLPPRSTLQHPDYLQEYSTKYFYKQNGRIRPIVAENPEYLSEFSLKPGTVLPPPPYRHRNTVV
Chain of Mitogen-activated protein kinase 10 (P53779 whole entry): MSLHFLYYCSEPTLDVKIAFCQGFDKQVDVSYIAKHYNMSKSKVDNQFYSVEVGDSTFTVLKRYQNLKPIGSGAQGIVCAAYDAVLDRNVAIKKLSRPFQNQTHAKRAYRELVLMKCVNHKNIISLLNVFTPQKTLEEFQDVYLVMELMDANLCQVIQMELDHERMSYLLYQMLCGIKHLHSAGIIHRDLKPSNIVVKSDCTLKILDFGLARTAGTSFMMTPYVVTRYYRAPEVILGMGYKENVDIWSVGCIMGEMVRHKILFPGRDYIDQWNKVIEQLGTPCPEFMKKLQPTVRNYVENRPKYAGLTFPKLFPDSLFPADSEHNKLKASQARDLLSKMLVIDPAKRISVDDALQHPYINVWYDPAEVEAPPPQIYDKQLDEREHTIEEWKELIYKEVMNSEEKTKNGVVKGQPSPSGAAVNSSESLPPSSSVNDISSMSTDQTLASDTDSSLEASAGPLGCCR
Chain of Tyrosine-protein kinase Lck (P06239 whole entry): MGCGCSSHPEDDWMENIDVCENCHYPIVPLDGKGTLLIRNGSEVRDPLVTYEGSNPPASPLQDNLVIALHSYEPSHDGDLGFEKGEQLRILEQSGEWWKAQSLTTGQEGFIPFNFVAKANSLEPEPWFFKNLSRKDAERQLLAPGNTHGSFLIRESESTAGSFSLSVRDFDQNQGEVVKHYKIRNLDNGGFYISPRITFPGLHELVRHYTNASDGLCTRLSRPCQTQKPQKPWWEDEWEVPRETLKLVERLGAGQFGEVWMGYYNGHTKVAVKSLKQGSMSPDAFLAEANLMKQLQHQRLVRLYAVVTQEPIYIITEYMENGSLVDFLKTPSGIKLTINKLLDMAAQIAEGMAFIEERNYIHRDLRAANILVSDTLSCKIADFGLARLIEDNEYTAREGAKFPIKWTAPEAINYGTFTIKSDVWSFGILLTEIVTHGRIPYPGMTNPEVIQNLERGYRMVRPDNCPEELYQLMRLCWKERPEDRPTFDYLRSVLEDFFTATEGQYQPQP
Chain of Dual specificity mitogen-activated protein kinase kinase 1 (Q02750 whole entry): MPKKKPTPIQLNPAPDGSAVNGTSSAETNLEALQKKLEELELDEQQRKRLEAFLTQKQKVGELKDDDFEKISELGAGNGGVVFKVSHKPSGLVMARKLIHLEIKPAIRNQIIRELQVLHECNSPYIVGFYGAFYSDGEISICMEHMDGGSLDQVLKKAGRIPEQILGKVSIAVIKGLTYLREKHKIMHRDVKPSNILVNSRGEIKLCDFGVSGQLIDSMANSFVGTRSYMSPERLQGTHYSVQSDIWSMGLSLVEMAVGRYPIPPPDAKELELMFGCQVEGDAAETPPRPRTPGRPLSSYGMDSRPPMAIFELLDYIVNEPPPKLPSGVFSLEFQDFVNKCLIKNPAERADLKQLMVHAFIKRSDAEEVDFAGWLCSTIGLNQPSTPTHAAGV

Structure (SMILES): Cc1ccc(NC(=O)c2ccc(CN3CCN(C)CC3)cc2)cc1-c1ccc2[nH]c(=O)ccc2c1
pKi [1]: < 5.60

Structure (SMILES): Cc1ccc(C(=O)NC2CC2)cc1-c1ccc2c(N)noc2c1
pKi [1]: 6.96

Structure (SMILES): Cc1ccc(C(=O)NC2CC2)cc1-c1ccc(-c2csc(N)n2)cc1
pKi [1]: 6.89

Structure (SMILES): CCCCn1c(=O)[nH]c2cc(-c3cc(NC(=O)c4ccc(CN5CCN(C)CC5)cc4)ccc3C)ccc2c1=O
pKi [1]: 5.70

Structure (SMILES): Cc1ccc(NC(=O)c2ccnc(N3CCCC3)c2)cc1-c1ccc2nc(N)[nH]c(=O)c2c1
pKi [1]: 8.17

Structure (SMILES): Cc1nc(-c2ccc(-c3cc(NC(=O)c4ccnc(N5CCCC5)c4)ccc3C)cc2)no1
pKi [1]: 8.96

Structure (SMILES): Cc1ccc(C(=O)NC2CC2)cc1-c1ccc2c(=O)n(CC3CC3)nnc2c1
pIC50 [2]: 6.40 | pIC50 [3]: < 4.60 | pIC50 [4]: < 4.80 | pIC50 [5]: < 4.60 | pIC50 [6]: < 4.60 | pIC50 [7]: < 4.70 | pKi [1]: 8.22 | pIC50 [8]: < 4.70 | pIC50 [9]: < 4.70 | pIC50 [10]: 6.30 | pIC50 [11]: < 4.80 | pIC50 [12]: 4.49

Structure (SMILES): Cc1ccc(NC(=O)c2ccc(CN3CCN(C)CC3)cc2)cc1-c1ccc2ccncc2c1
pIC50 [3]: 6.52 | pIC50 [4]: 7.15 | pIC50 [5]: 6.15 | pIC50 [6]: < 4.60 | pIC50 [7]: 8.40 | pKi [1]: 6.08 | pIC50 [8]: 6.10 | pIC50 [9]: < 4.70 | pIC50 [11]: < 4.80 | pIC50 [12]: < 4.48

Structure (SMILES): Cc1nnc(-c2ccc(-c3cc(C(=O)NC4CC4)ccc3C)c(C)c2)o1
pIC50 [2]: 7.00 | pIC50 [13]: 4.70 | AUC(0-t) at 12 h [14]: 4180 ng·h/mL | bioavailability [15]: 91% | pIC50 [6]: < 4.60 | pIC50 [7]: < 4.70 | clearance [16]: 3 mL/min/kg | pIC50 [8]: < 4.70 | pIC50 [9]: < 4.70 | pIC50 [10]: 6.00 | half-life [17]: 4.6 h | Vd [18]: 1.2 L/kg | pIC50 [12]: < 4.48

Structure (SMILES): Cc1ccc(NC(=O)c2ccnc(N3CCCC3)c2)cc1-c1ccc2onc(C)c2c1
pKi [1]: 6.80

Structure (SMILES): Cc1nnc(-c2ccc(-c3cc(C(=O)Nc4cccc(N5CCOCC5)c4)ccc3C)c(C)c2)o1
pIC50 [13]: 6.40 | pIC50 [6]: < 4.60 | pIC50 [7]: 6.15 | pKi [1]: 8.55 | pIC50 [8]: 5.22 | pIC50 [9]: < 4.70 | pIC50 [11]: < 4.80 | pIC50 [12]: < 4.48

Structure (SMILES): Cc1ccc(C(=O)NC2CC2)cc1-c1ccc2c(=O)[nH]c(-c3cccs3)nc2c1
pKi [1]: 8.54

Structure (SMILES): Cc1ccc(C(=O)NC2CC2)cc1-c1ccc2onc(C)c2c1
pKi [1]: 5.96

Structure (SMILES): Cc1ccc(NC(=O)c2ccnc(N3CCCC3)c2)cc1-c1ccc(-c2csc(N)n2)cc1
pKi [1]: 8.17

Structure (SMILES): Cc1ccc(C(=O)NC2CC2)cc1-c1ccc2ccncc2c1
pIC50 [2]: 7.00 | pIC50 [3]: < 4.60 | pIC50 [4]: 5.52 | pIC50 [5]: < 4.60 | pIC50 [6]: < 4.60 | pIC50 [7]: 6.22 | pKi [1]: 7.96 | pIC50 [8]: 6.30 | pIC50 [9]: < 4.70 | pIC50 [10]: 7.00 | pIC50 [11]: < 4.80 | pIC50 [12]: < 4.48

Structure (SMILES): Cc1ccc(C(=O)NC2CC2)cc1-c1ccc2[nH]ncc2c1 [GW820759X]
pKi [1]: 7.06

The remaining lines, values ahead:

pKi [1]: 7.72
Structure (SMILES): CCCCn1c(=O)[nH]c2cc(-c3cc(C(=O)Nc4cccc(N5CCOCC5)c4)ccc3C)ccc2c1=O

pKi [1]: 6.38
Structure (SMILES): Cc1ccc(C(=O)NC2CC2)cc1-c1ccc2cc[nH]c(=O)c2c1

pKi [1]: 7.74
Structure (SMILES): Cc1ccc(C(=O)Nc2cccc(N3CCOCC3)c2)cc1-c1ccc2cc[nH]c(=O)c2c1

pKi [1]: 8.62
Structure (SMILES): Cc1ccc(NC(=O)c2ccnc(N3CCCC3)c2)cc1-c1ccc2cc[nH]c(=O)c2c1

pKi [1]: < 5.60
Structure (SMILES): Cc1ccc(NC(=O)c2ccc(CN3CCN(C)CC3)cc2)cc1-c1ccc2cc[nH]c(=O)c2c1

pKi [19]: < 5.70
Structure (SMILES): Cc1ccc(C(=O)Nc2cccc(N3CCOCC3)c2)cc1I

pKi [1]: 7.70
Structure (SMILES): Cc1ccc(C(=O)Nc2cccc(N3CCOCC3)c2)cc1-c1ccc(-c2csc(N)n2)cc1

pKi [1]: 7.72
Structure (SMILES): Cc1ccc(C(=O)Nc2cccc(N3CCOCC3)c2)cc1-c1ccc2c(N)noc2c1
